Data: ChEMBL document CHEMBL4725282, “Discovery of a Conformationally Constrained Oxazolidinone with Improved Safety and Efficacy Profiles for the Treatment of Multidrug-Resistant Tuberculosis” (J Med Chem, 2020)
In brackets after ≈: the same amount, converted by molar mass.

Assays:
[1] = test system: Mycobacterium tuberculosis; test: Antitubercular activity against Mycobacterium tuberculosis H37Rv incubated for 7 days by microplate alamar blue assay; format: functional; details: 168 h, time 7 day
How it was run: (§1)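 MIC determined by microplate alamar blue assay (MABA) following a published protocol.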

[2] = Inhibition of mitochondrial protein synthesis in rat H9c2 cells measured after 5 days by ELISA; format: cell-based; details: H9c2, 120 h
How it was run: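 H9C2 cells in DMEM with 10% FBS, seeded 1500/well. After 18 h, compound added at final 0.03–200 μM (3-fold series), then 5 days at 37 °C, 5% CO2; 0.5% DMSO negative control. MPS inhibition read by MitoBiogenesis In-Cell ELISA; IC50 calculated.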

[3] = test system: Mycobacterium tuberculosis; test: Antitubercular activity against Mycobacterium tuberculosis isolate 12525 incubated for 7 days by microplate alamar blue assay; format: functional; details: isolate 12525, 168 h, time 7 day; how it was run: as §1
[4] = Tmax in Balb/c mouse at 25 mg/kg, po by LC-MS/MS analysis; format: ADME, organism-based; details: in vivo
How it was run: (§2)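 Female BALB/c mice, 20-25 g, five per route. Dosed 25 mg/kg p.o. in 0.5% carboxymethyl cellulose or 2.5 mg/kg i.v. in 10% DMSO/saline. Blood sampled 5 min-72 h (p.o.) or 2 min-48 h (i.v.), quantified by LC/MS/MS with ESI+. Parameters by non-compartmental analysis; F = (AUCpo×dose_iv)/(AUCiv×dose_po)×100%.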

[5] = Cmax in Balb/c mouse at 25 mg/kg, po by LC-MS/MS analysis; format: ADME, organism-based; design: route oral, dose 25 mg/kg; details: in vivo
How it was run: (§3)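 Female BALB/c mice (20–25 g), five per route. Oral dose 25 mg/kg in 0.5% carboxymethyl cellulose; i.v. dose 2.5 mg/kg in 10% DMSO/physiological saline. Blood sampled 5 min–72 h after p.o. and 2 min–48 h after i.v. Analyte quantified by LC/MS/MS (ESI positive, C18, isocratic methanol/water). Parameters from non-compartmental analysis.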

[6] = AUC (0 to t) in Balb/c mouse at 25 mg/kg, po by LC-MS/MS analysis; format: ADME, organism-based; design: dose 25 mg/kg; details: in vivo; how it was run: as §3
[7] = MRT (0 to t) in Balb/c mouse at 25 mg/kg, po by LC-MS/MS analysis; format: ADME, organism-based; details: in vivo; how it was run: as §3
[8] = MRT (0 to infinity) in Balb/c mouse at 25 mg/kg, po by LC-MS/MS analysis; format: ADME, organism-based; details: in vivo; how it was run: as §3
[9] = Terminal half life in Balb/c mouse at 2.5 mg/kg, iv by LC-MS/MS analysis; format: ADME, organism-based; details: in vivo, read-out: beta t1/2 (converted); how it was run: as §2
[10] = Cmax in Balb/c mouse at 2.5 mg/kg, iv by LC-MS/MS analysis; format: ADME, organism-based; design: route intravenous, dose 2.5 mg/kg; details: in vivo; how it was run: as §3
[11] = AUC (0 to infinity) in Balb/c mouse at 2.5 mg/kg, iv by LC-MS/MS analysis; format: ADME, organism-based; design: time infinity, route intravenous, dose 2.5 mg/kg; details: in vivo; how it was run: as §3
[12] = MRT (0 to infinity) in Balb/c mouse at 2.5 mg/kg, iv by LC-MS/MS analysis; format: ADME, organism-based; details: in vivo; how it was run: as §3
[13] = test system: HepG2; test: Cytotoxicity against human HepG2 cells assessed as reduction in cell viability measured after 48 hrs by MTT assay; format: cell-based; details: HepG2, 48 h
How it was run: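 Cytotoxicity on Vero or HepG2 cells by MTT assay, run as previously reported.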

[14] = Mutagenicity in Salmonella typhimurium TA100 up to 1000 ug measured after 48 to 72 hrs in absence of S9 fraction by Ames test; format: toxicity; details: salmonella enterica subsp. enterica serovar typhimurium, dose <=1000 µg, time 48-72 hrs
How it was run: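 Mini-Ames test in S. typhimurium TA100, up to 1000 μg/well, DMSO vehicle. Run with 10% S9 mix or PBS in molten top agar on minimal agar, 37 °C for 48-72 h. Revertants counted manually. Positive if revertants rise ≥2-fold over vehicle mean in a dose-related manner.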

[15] = Mutagenicity in Salmonella typhimurium TA100 up to 1000 ug measured after 48 to 72 hrs in presence of S9 fraction by Ames test; format: toxicity, subcellular; details: salmonella enterica subsp. enterica serovar typhimurium, dose <=1000 µg, time 48-72 hrs
How it was run: (§4)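 Mini-Ames, plate incorporation in 6-well format. Bacteria, compound (DMSO vehicle, top 1000 µg/well), and 10% S9 mix or PBS were mixed into molten agar at 45°C and poured over minimal agar, then incubated 37°C for 48-72 h. Revertants were counted manually and the background lawn inspected. A result is positive at ≥2-fold the mean vehicle revertants with a dose-related increase.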

[16] = Mutagenicity in Salmonella typhimurium TA98 up to 1000 ug measured after 48 to 72 hrs in presence of S9 fraction by Ames test; format: toxicity, subcellular; details: salmonella enterica subsp. enterica serovar typhimurium, dose <=1000 µg, time 48-72 hrs; how it was run: as §4
[17] = biological target: Voltage-gated inwardly rectifying potassium channel KCNH2 (Homo sapiens, UniProt Q12809); test: Inhibition of human ERG expressed in HEK293 cells by whole cell manual patch clamp method; format: cell-based
How it was run: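 HEK293 cells stably transfected with hERG; currents recorded by whole-cell manual patch clamp at 25 °C, sampled at 10 kHz. Five concentrations (0.3–30 μM) in duplicate for IC50; dofetilide as positive control.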

[18] = Inhibition of human Nav1.5 expressed in CHO cells at -80 mV holding potential by whole-cell patch-clamp method; format: cell-based
How it was run: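 CHO cells expressing Nav1.5, whole-cell patch clamp. Extracellular saline with 132 mM NaCl, 10 mM HEPES, pH 7.35; KCl/EGTA/MgATP pipette solution. Holding potential -80 mV, 20 ms step to -10 mV. Final compound concentrations 0.3–30 μM, diluted from DMSO stocks.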

[19] = biological target: T1, Amine oxidase [flavin-containing] A (Homo sapiens, UniProt P21397); test: Inhibition of recombinant human MAOA expressed in baculovirus infected insect cells using kynuramine as substrate measured after 20 mins by LC-MS/MS analysis
T1 sequence (P21397 whole entry): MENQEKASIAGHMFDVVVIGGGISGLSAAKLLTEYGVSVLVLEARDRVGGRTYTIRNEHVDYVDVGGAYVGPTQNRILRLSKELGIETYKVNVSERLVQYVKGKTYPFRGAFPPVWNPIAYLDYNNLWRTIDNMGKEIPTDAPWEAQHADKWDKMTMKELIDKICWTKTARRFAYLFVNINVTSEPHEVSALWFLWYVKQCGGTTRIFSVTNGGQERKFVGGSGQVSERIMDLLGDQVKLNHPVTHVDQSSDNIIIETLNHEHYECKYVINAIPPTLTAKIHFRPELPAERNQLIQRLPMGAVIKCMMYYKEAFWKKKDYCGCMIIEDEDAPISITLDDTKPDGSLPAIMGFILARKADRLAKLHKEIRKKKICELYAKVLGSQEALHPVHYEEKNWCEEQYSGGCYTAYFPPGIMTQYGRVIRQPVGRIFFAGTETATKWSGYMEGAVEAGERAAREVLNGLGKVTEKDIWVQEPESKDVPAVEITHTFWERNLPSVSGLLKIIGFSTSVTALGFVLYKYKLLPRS
How it was run: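 Recombinant human MAO-A or MAO-B (50 μg/mL) in 100 mM potassium phosphate pH 7.4 with 5 mM MgCl2. Kynuramine substrate at 50 μM (MAO-A) or 25 μM (MAO-B). […] 4-Hydroxyquinoline formation measured by LC-MS/MS versus vehicle; IC50 derived.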

Sequence of Voltage-gated inwardly rectifying potassium channel KCNH2 (Q12809 whole entry): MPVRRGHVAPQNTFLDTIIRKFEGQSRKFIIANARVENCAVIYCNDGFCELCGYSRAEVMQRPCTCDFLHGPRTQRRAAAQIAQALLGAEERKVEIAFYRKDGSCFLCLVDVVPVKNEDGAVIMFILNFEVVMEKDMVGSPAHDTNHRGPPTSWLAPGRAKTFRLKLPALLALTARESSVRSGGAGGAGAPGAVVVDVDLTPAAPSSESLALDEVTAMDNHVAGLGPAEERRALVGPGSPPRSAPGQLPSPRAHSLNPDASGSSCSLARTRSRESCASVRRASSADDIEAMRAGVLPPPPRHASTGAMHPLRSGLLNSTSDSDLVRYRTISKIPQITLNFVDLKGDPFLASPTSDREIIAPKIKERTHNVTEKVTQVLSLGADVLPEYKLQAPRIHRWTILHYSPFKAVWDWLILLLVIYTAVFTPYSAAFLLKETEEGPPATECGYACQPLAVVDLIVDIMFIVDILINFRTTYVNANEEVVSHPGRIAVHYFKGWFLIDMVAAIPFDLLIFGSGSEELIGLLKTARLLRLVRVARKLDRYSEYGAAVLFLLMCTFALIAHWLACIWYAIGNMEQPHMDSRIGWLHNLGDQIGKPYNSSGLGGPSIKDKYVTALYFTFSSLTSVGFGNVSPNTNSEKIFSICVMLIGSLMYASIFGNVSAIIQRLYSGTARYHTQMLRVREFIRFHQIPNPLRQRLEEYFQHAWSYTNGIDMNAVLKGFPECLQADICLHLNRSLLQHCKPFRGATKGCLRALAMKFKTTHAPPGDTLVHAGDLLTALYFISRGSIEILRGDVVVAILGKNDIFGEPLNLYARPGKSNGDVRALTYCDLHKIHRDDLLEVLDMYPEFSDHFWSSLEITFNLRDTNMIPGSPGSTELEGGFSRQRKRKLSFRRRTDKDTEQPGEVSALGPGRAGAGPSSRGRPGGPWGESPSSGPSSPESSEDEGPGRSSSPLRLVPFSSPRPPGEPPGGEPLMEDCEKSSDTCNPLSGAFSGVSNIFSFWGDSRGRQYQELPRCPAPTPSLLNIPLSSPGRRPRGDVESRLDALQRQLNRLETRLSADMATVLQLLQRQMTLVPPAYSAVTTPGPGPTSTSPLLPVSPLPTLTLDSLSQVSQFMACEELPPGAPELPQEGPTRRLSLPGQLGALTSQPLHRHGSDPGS

Row | Compound | MIC ([1]; Mycobacterium tuberculosis, H37Rv, read-out: MIC) | IC50 [2] | MIC [3] | Tmax [4] | Cmax [5] | AUC(0-t) [6] | MRT last [7] | MRT inf [8] | half-life [9] | Cmax [10] | AUC(0-inf) [11] | MRT inf [12] | IC50 [13] | Activity [14] | Activity [15] | Activity [16] | IC50 [17] | IC50 [18] | IC50 [19] | MIC [1]
1 | CC(=O)NC[C@@H]1OC(=O)N2c3cc(F)c(N4CC[S+]([O-])CC4)cc3OC[C@@H]12 | 0.44 µg/mL (≈ 1.11 µM) | 60.6 µM | 0.46 µg/mL (≈ 1.16 µM) | 0.5 h | 1520 ng/mL | 8750 ng·h/mL | 9.83 h | 10.8 h | 3.81 h | 115 ng/mL | 592 ng·h/mL | 6.22 h | > 64 µg/mL | Non-Toxic | Non-Toxic | Non-Toxic | > 30 µM | > 30 µM | > 100 µM | 
2 | CC(=O)NC[C@@H]1OC(=O)N2c3cc(F)c(N4CCSCC4)cc3OC[C@@H]12 |  | > 100 µM | 0.03 µg/mL (≈ 0.0787 µM) | 0.25 h | 3000 ng/mL | 6480 ng·h/mL | 7.59 h | 15.2 h | 0.923 h | 4200 ng/mL | 1190 ng·h/mL | 0.691 h | > 64 µg/mL | Non-Toxic | Non-Toxic | Non-Toxic | > 30 µM | > 30 µM | 44.8 µM | 0.03 µg/mL (≈ 0.0787 µM)
